≈ marks a conversion by molar mass, not a printed value. Like-named read-outs stand apart in the source and are kept apart here.

One experiment deals with breast cancer cells. To be noted: cited from earlier work.
In experiment [1] the test system is breast cancer (MCF-7) cell line. The experiment can be described thus: MTT cytotoxicity assay on MCF-7 cells. It counts as cell-based, human.
The test system of experiment [2] is breast epithelial (MCF10A) cell line. The experiment in a line: MTT cytotoxicity assay on MCF10A cells. Type of experiment: cell-based. To be noted: Homo sapiens, MCF-10A, read-out: IC50 (μg mL^−1) ± SD against MCF-10A. A digest of the protocol:
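Mycoplasma-free MCF-10A cells, run in triplicate, were exposed to increasing doses of test compound, with 5-fluorouracil as positive control. MTT was added for 4 h, formazan was dissolved in DMSO, and absorbance was read at 570 and 630 nm. Viability = (A − A0)/(ANC − A0), using mean absorbances of treated, blank and cells-only wells. IC50 was derived from viability.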
(In general: Formazan colour is commonly taken as a measure of viable cells.)

On to `N.N.O=C([O-])C1(C(=O)[O-])CCC1.[Pt+2]` [Carboplatin], for which the IC50 in the experiment on breast cancer cells (ref S2) is 73.5 µM.
`N.N.[Cl][Pt][Cl]` [Cisplatin]: the half-maximal inhibitory concentration (IC50) with breast cancer cells (ref S1) is 12.2 µM.
On to `O=C1[O][Pt]2([NH][C@@H]3CCCC[C@H]3[NH]2)[O]C1=O` [Oxaliplatin], for which the half-inhibitory concentration (IC50) in the experiment with breast cancer cells (ref S2) is 21.9 µM.
`O=c1[nH]cc(F)c(=O)[nH]1` [5-FU, 5-fluorouracil, reference compound]: the IC50 in experiment [1] (Homo sapiens, MCF7, read-out: IC50 (μg mL^−1) ± SD against MCF-7) came out at 28.3 ± 1.89 µg/mL (≈ 218 µM); in experiment [2], 41 ± 1.89 µg/mL (≈ 315 µM). For the same compound, in experiment [1] (cancer MCF-7 cells over healthy MCF10A cells), the “Selectivity index (SI)” value is recorded as 1.45.

As a reminder, the IC50 is the midpoint of a concentration-inhibition curve.

Source of the values: PMC11378026 (RSC Advances, 2024).
